Experimental data: ChEMBL document CHEMBL1154529, “Conformationally constrained opioid ligands: the Dmt-Aba and Dmt-Aia versus Dmt-Tic scaffold” (Bioorg Med Chem Lett, 2009)
Residues, ends and D or L forms follow the SMILES beside them.

How the values were obtained:
[1] = target: Delta-type opioid receptor (Rattus norvegicus, UniProt P33533); assay: Displacement of [3H]DPDPE from delta opioid receptor in Sprague-Dawley rat brain synaptosomal membranes; assay type: cell membranes, Membrane
In short: (§1)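 Radioligand competition in rat brain synaptosomal preparations. Peptides tested at five to eight graded doses, each assay in duplicate, repeated three to six times on several different synaptosomal preparations. Ki calculated by Cheng–Prusoff; mean ± SEM.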

[2] = target: Mu-type opioid receptor (Rattus norvegicus, UniProt P33535); assay: Displacement of [3H]DAMGO from mu opioid receptor in Sprague-Dawley rat brain synaptosomal membranes; assay type: cell membranes, Membrane; in short: as §1
[3] = organism: Rattus norvegicus; assay: Selectivity ratio of Ki for Sprague-Dawley rat mu opioid receptor to Ki for Sprague-Dawley rat delta opioid receptor
[4] = target: T1, Delta-type opioid receptor (Mus musculus, UniProt P32300); assay: Agonist activity at delta opioid receptor in mouse assessed as inhibition of electrically evoked vas-deferens contraction by MVD test
[5] = target: T1, Delta-type opioid receptor; assay: Antagonist activity at delta opioid receptor in mouse assessed as effect on electrically evoked vas-deferens contraction by MVD test; assay type: functional; conditions: read-out: pA2 (converted)
[6] = target: Mu-type opioid receptor (Cavia porcellus, UniProt P97266); assay: Agonist activity at mu opioid receptor in Hartley guinea pig assessed as inhibition of electrically evoked ileum contraction by GPI test; assay type: functional, tissue-based
In short: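 Isolated tissue bioassays: mouse vas deferens (delta) and guinea-pig ileum (mu). Agonism expressed as IC50 read from dose–response curves. Internal standards were deltorphin C (MVD) and dermorphin (GPI). Mean ± SEM of at least six fresh tissue samples.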

[7] = organism: Rattus norvegicus; assay: Selectivity ratio of Ki for Sprague-Dawley rat delta opioid receptor to Ki for Sprague-Dawley rat mu opioid receptor

T1 sequence (P32300 whole entry): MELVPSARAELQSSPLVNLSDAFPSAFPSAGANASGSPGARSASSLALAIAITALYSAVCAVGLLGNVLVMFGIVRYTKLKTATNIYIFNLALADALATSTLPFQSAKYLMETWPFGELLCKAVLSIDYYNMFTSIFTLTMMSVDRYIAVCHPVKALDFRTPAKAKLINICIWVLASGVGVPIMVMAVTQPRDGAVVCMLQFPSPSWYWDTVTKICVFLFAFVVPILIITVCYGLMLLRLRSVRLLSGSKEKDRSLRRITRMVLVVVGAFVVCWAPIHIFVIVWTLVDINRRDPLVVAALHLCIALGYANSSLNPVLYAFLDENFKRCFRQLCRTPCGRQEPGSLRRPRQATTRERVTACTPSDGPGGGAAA
Delta-type opioid receptor (Rattus norvegicus, UniProt P33533), sequence (P33533 whole entry): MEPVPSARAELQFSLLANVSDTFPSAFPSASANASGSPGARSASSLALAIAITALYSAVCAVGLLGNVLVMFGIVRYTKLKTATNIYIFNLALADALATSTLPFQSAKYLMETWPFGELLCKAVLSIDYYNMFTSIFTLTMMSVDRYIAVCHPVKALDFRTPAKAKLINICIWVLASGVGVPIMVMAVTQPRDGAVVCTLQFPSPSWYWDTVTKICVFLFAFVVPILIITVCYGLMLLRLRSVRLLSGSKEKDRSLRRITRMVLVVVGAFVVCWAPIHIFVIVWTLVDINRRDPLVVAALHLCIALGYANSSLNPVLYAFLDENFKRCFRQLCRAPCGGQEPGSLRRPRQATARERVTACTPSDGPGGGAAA
Mu-type opioid receptor (Rattus norvegicus, UniProt P33535), sequence (P33535 whole entry): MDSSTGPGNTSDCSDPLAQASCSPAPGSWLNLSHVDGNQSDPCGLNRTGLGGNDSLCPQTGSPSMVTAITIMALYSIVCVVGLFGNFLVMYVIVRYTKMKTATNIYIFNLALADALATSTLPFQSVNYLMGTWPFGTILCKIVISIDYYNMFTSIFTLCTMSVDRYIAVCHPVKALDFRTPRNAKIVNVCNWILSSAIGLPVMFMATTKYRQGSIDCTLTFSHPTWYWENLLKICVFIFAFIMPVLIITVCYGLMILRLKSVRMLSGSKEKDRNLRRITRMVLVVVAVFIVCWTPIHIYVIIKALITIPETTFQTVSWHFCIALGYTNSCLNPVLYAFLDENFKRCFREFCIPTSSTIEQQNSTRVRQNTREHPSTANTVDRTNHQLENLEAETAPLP
Mu-type opioid receptor (Cavia porcellus, UniProt P97266), sequence (P97266 whole entry): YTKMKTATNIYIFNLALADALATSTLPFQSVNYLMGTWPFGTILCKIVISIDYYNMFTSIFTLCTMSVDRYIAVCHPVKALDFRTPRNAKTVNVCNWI

Row | SMILES | Ki [1] [µM] | Ki [2] [µM] | Ratio Ki [3] | IC50 [4] [µM] | Kb [5] [µM] | IC50 [6] [µM] | Ratio Ki [7]
1 | Cc1cc(O)cc(C)c1C[C@@H](C(=O)N[C@H]1Cc2c([nH]c3ccccc23)CN(CC(=O)O)C1=O)N(C)C | 0.00664 | 0.875 | 132 | > 20 | 0.00501 | > 20 | –
2 | Cc1cc(O)cc(C)c1C[C@H](N)C(=O)N[C@H]1Cc2ccccc2CN([C@@H](CC(=O)O)C(=O)NCc2ccccc2)C1=O | 1.48 | 0.63 | – | – | – | – | 2.3
3 | Cc1cc(O)cc(C)c1C[C@H](N)C(=O)N[C@H]1Cc2c([nH]c3ccccc23)CN(CC(=O)O)C1=O | 0.806 | 1.45 | 1.8 | – | – | > 20 | –
4 | Cc1cc(O)cc(C)c1C[C@H](N)C(=O)N[C@H]1Cc2c([nH]c3ccccc23)CN(CC(=O)NCc2ccccc2)C1=O | 0.358 | 0.05 | – | – | – | 1.8 | 7.2
5 | Cc1cc(O)cc(C)c1C[C@@H](C(=O)N[C@H]1Cc2ccccc2CNC1=O)N(C)C | 0.0205 | 0.0649 | 3.2 | > 20 | 0.0631 | > 20 | –
6 | Cc1cc(O)cc(C)c1C[C@H](N)C(=O)N[C@H]1Cc2ccccc2CN(CC(=O)NCc2ccccc2)C1=O | 0.011 | 0.00046 | – | – | – | – | 24
7 | Cc1cc(O)cc(C)c1C[C@H](N)C(=O)N[C@H]1Cc2ccccc2CNC1=O | 0.368 | 0.0124 | – | – | – | 0.631 | 30
8 | Cc1cc(O)cc(C)c1C[C@H](N)C(=O)N[C@@H]1Cc2c([nH]c3ccccc23)CN(CC(=O)NCc2ccccc2)C1=O | 0.161 | 0.00335 | – | 1.5 | – | 0.0149 | 48
9 | Cc1cc(O)cc(C)c1C[C@@H](C(=O)N[C@@H]1Cc2c([nH]c3ccccc23)CN(CC(=O)O)C1=O)N(C)C | 1.15 | 10.1 | 8.8 | – | – | – | –
10 | Cc1cc(O)cc(C)c1C[C@H](N)C(=O)N1Cc2ccccc2C[C@H]1C(=O)NCC(=O)NCc1ccccc1 (HELM PEPTIDE1{[Cc1cc(O)cc(C)c1C[C@H](N)C(=O)[*:2]].[Tic].G.[c1ccc(CN[*:1])cc1]}$$$$V2.0) | – | – | 5.2 | – | 0.000501 | – | –
11 | Cc1cc(O)cc(C)c1C[C@H](N)C(=O)N[C@H]1Cc2ccccc2CN([C@@H](CCCCN)C(=O)NCc2ccccc2)C1=O | 0.29 | 0.0101 | – | – | – | 3.27 | 29
12 | Cc1cc(O)cc(C)c1C[C@H](N)C(=O)N[C@@H]1Cc2c([nH]c3ccccc23)CN(CC(=O)O)C1=O | 0.72 | 2.9 | 4 | – | – | – | –
13 | Cc1cc(O)cc(C)c1C[C@@H](C(=O)N[C@@H]1Cc2c([nH]c3ccccc23)CN(CC(=O)NCc2ccccc2)C1=O)N(C)C | 0.681 | 0.133 | – | – | – | – | 5
14 | Cc1cc(O)cc(C)c1C[C@H](N)C(=O)N[C@H]1Cc2c([nH]c3ccccc23)CN(CC(=O)OCc2ccccc2)C1=O | 4.06 | 0.244 | – | – | – | – | 17
